Results reported in ChEMBL document CHEMBL1128238, “Synthesis and structure-activity relationships of dequalinium analogues as K+ channel blockers. Investigations on the role of the charged heterocycle” (J Med Chem, 1995).
One block for each molecule: values may come before it.

Tests used:
Rattus norvegicus [1] = species on record: Rattus norvegicus; assay: Ratio of the concentrations of the test compound and dequalinium that cause 50% inhibition, as determined in the same experiment was reported. (number of neurons tested, n=3).; type: functional
In short: (§1)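 AHP inhibition recorded in cultured rat sympathetic neurones. Each compound was applied at two to four concentrations on at least three cells, generally not above 10–30 μM.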

Rattus norvegicus [2] = species on record: Rattus norvegicus; assay: Ability to inhibit after-hyperpolarization (AHP) in cultured rat sympathetic neurons. (number of neurons tested, n=3).; type: functional; conditions: Sympathetic neuron
In short: (§2)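 SK(Ca) block judged from inhibition of the after-hyperpolarization in cultured rat sympathetic neurones. Each compound was tested at two to four concentrations on at least three cells. Test concentrations above 10–30 μM were generally avoided. The time course of block onset was also noted.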

Rattus norvegicus [3] = species on record: Rattus norvegicus; assay: Ratio of the concentrations of the test compound and dequalinium that cause 50% inhibition, as determined in the same experiment was reported. (number of neurons tested, n=5).; type: functional; in short: as §1
Rattus norvegicus [4] = species on record: Rattus norvegicus; assay: Ability to inhibit after-hyperpolarization (AHP) in cultured rat sympathetic neurons. (number of neurons tested, n=5).; type: functional; conditions: Sympathetic neuron; in short: as §2
Rattus norvegicus [5] = species on record: Rattus norvegicus; assay: Ability to inhibit after-hyperpolarization (AHP) in cultured rat sympathetic neurons. (number of neurons tested, n=4).; type: functional; conditions: Sympathetic neuron; in short: as §2
Rattus norvegicus [6] = species on record: Rattus norvegicus; assay: Ratio of the concentrations of the test compound and dequalinium that cause 50% inhibition, as determined in the same experiment was reported. (number of neurons tested, n=4).; type: functional; in short: as §1
Rattus norvegicus [7] = species on record: Rattus norvegicus; assay: Ratio of the concentrations of the test compound and dequalinium that cause 50% inhibition, as determined in the same experiment was reported. (number of neurons tested, n=7).; type: functional
In short: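 AHP inhibition in cultured rat sympathetic neurones, with each compound at two to four concentrations on at least three cells. The equieffective molar ratio is the test compound's 50%-inhibitory concentration divided by that of dequalinium, both determined in the same experiment.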

Rattus norvegicus [8] = species on record: Rattus norvegicus; assay: Ability to inhibit after-hyperpolarization (AHP) in cultured rat sympathetic neurons. (number of neurons tested, n=7).; type: functional; conditions: Sympathetic neuron
In short: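 SK(Ca) block measured as inhibition of the after-hyperpolarization in cultured rat sympathetic neurones. Each compound was tested at two to four concentrations on at least three cells, generally not above 10–30 μM. Onset of block was also timed. The 50%-inhibitory concentration was determined.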

Rattus norvegicus [9] = species on record: Rattus norvegicus; assay: Ratio of the concentrations of the test compound and dequalinium that cause 50% inhibition, as determined in the same experiment was reported. (number of neurons tested, n=6).; type: functional; in short: as §1
Rattus norvegicus [10] = species on record: Rattus norvegicus; assay: Ability to inhibit after-hyperpolarization (AHP) in cultured rat sympathetic neurons. (number of neurons tested, n=6).; type: functional; conditions: Sympathetic neuron; in short: as §2
Rattus norvegicus [11] = species on record: Rattus norvegicus; assay: Ratio of the concentrations of the test compound and dequalinium that cause 50% inhibition, as determined in the same experiment was reported. (number of neurons tested, n=18).; type: functional; in short: as §1
Rattus norvegicus [12] = species on record: Rattus norvegicus; assay: Ability to inhibit after-hyperpolarization (AHP) in cultured rat sympathetic neurons. (number of neurons tested, n=18).; type: functional; conditions: Sympathetic neuron; in short: as §2
Rattus norvegicus [13] = species on record: Rattus norvegicus; assay: cells; conditions: Sympathetic neuron

IC50 (Rattus norvegicus [4]): 1 µM
Structure (SMILES): Nc1c2c([n+](CCCCCCCCCC[n+]3c4c(c(N)c5ccccc53)CCCC4)c3ccccc13)CCCC2
EMR (Rattus norvegicus [3]): 0.9

IC50 (Rattus norvegicus [5]): > 10 µM
Structure (SMILES): Cc1n(C)c2ccccc2[n+]1CCCCCCCCCC[n+]1c(C)n(C)c2ccccc21.O.O.[Cl-].[Cl-]
EMR (Rattus norvegicus [6]): >10

IC50 (Rattus norvegicus [2]): 5.5 µM
Structure (SMILES): CCCCCCCCCC[n+]1c(C)cc(N)c2ccccc21
EMR (Rattus norvegicus [1]): 4.7

IC50 (Rattus norvegicus [4]): 4.7 µM
Structure (SMILES): Brc1c[n+](CCCCCCCCCC[n+]2cc(Br)c3ccccc3c2)cc2ccccc12
EMR (Rattus norvegicus [3]): 7.6

IC50 (Rattus norvegicus [10]): 72 µM
Structure (SMILES): C[n+]1c(CCCCCCCCCCc2ccc3ccccc3[n+]2C)ccc2ccccc21
EMR (Rattus norvegicus [9]): 130

IC50 (Rattus norvegicus [5]): 21 µM
Structure (SMILES): C[n+]1c(CCCCCCCCCCCCc2ccc3ccccc3[n+]2C)ccc2ccccc21
EMR (Rattus norvegicus [6]): 33

IC50 (Rattus norvegicus [4]): 21 µM
Structure (SMILES): [Br-].[Br-].c1ccc2c(c1)ccc[n+]2CCCCCCCCCC[n+]1cccc2ccccc21
EMR (Rattus norvegicus [3]): 15

IC50 (Rattus norvegicus [2]): 9.5 µM
Structure (SMILES): COc1cc(CCCCCCCCCCc2cc(OC)c3ccccc3[n+]2C)[n+](C)c2ccccc12
EMR (Rattus norvegicus [1]): 27

IC50 (Rattus norvegicus [2]): 1.6 µM
Structure (SMILES): Cc1cc(N)c2ccccc2[n+]1CCCC#CC#CCCC[n+]1c(C)cc(N)c2ccccc21
EMR (Rattus norvegicus [1]): 2.4

IC50 (Rattus norvegicus [5]): 16 µM
Structure (SMILES): Cn1c[n+](CCCCCCCCCC[n+]2cn(C)c3ccccc32)c2ccccc21
EMR (Rattus norvegicus [6]): 77

IC50 (Rattus norvegicus [2]): 18 µM
Structure (SMILES): CC[N+](CC)(CC)CCCCCCCCCC[n+]1c(C)cc(N)c2ccccc21.[I-].[I-]
EMR (Rattus norvegicus [1]): 17

IC50 (Rattus norvegicus [12]): 0.74 µM
Structure (SMILES): Cc1cc(N)c2ccccc2[n+]1CCCCCCCCCC[n+]1c(C)cc(N)c2ccccc21.[Cl-].[Cl-] [DEQUALINIUM CHLORIDE]
EMR (Rattus norvegicus [11]): 1

Continued, molecule first:

Structure (SMILES): Nc1ccnc(NCCCCCCCCCCNc2cc(N)ccn2)c1
EMR (Rattus norvegicus [1]): 5 | IC50 (Rattus norvegicus [2]): 5.5 µM

Structure (SMILES): Nc1cc[n+](CCCC#CC#CCCC[n+]2ccc(N)cc2)cc1.O.O.[Cl-].[Cl-]
EMR (Rattus norvegicus [6]): 4.7

Structure (SMILES): C[n+]1cccnc1NCCCCCCCCCCNc1nccc[n+]1C
EMR (Rattus norvegicus [3]): >10 | IC50 (Rattus norvegicus [4]): > 10 µM

Structure (SMILES): Nc1cc[n+](CCCCCCCCCC[n+]2ccc(N)cc2)cc1
EMR (Rattus norvegicus [7]): 33 | IC50 (Rattus norvegicus [8]): 35 µM

Structure (SMILES): O=[N+]([O-])c1cc[n+]([O-])c(NCCCCCCCCCCNc2cc([N+](=O)[O-])cc[n+]2[O-])c1
IC50 (Rattus norvegicus [5]): > 30 µM | EMR (Rattus norvegicus [6]): >30

Structure (SMILES): c1ccc2c[n+](CCCCCCCCCC[n+]3ccc4ccccc4c3)ccc2c1
EMR (Rattus norvegicus [3]): 80 | IC50 (Rattus norvegicus [4]): 25 µM

Structure (SMILES): CCCC[n+]1c(C)cc(N)c2ccccc21
EMR (Rattus norvegicus [1]): 12

Structure (SMILES): c1ccc2c(NCCCCCCCCCCNc3c4ccccc4nc4ccccc34)c3ccccc3nc2c1
EMR (Rattus norvegicus [1]): 12.2 | IC50 (Rattus norvegicus [2]): 6.7 µM

Structure (SMILES): Nc1c2c(nc3ccccc13)CCCC2 [TACRINE]
IC50 (Rattus norvegicus [13]): 30 µM
